“Also recorded” adds a separate entry of the source. No end group written: not given here. *: point of attachment. pNA = O=[N+]([O-])c1ccc(N*)cc1; Cbz = O=C(OCc1ccccc1)*
Assays:
[1] = cited from earlier work; for side effects (in words): ref [18], [19]; for duration of action (in words): reference not given
[2] = tested on: apPEP (WT Aeromonus punctata PEP); assay: apPEP enzyme kinetics with chromogenic/fluorescent substrate Z-Gly-Pro-pNA; format: biochemical
How it was run: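 Free pNA was read […] to give initial velocities. Km came from a Lineweaver-Burk plot over 31–500 μM substrate. kcat/Km was taken as Vo/SoEo at two or more substrate concentrations.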

[3] = tested on: DPP4; details: ref [64]; cited from earlier work
[4] = tested on: PEP; details: ref [9]; cited from earlier work
[5] = tested on: apPEP (WT and D622N crystals); assay: Crystal soaking with zPP; format: binding, Aeromonus punctata
How it was run: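 Native full-length WT or D622N apPEP (E. coli-expressed, Ni-affinity purified, thrombin-cleaved, SEC) crystallized at 14 °C with 20 mM MES pH 6.5 and PEG. Crystals were cryoequilibrated 1–2 days at 4 °C, soaked overnight at 4 °C, then glutaraldehyde vapour cross-linked for 4 h at 4 °C. Data were collected at 100 K; structures solved by molecular replacement, with inhibitor placed from difference maps.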

For N#C[C@@H]1CCCN1C(=O)CNC12CC3CC(CC(O)(C3)C1)C2 [Galvus], the “side effects (in words)” value [1] is given as “no significant negative side effects” and the “duration of action (in words)” value [1] is given as “act transiently”.

For N[C@@H](CC(=O)N1CCn2c(nnc2C(F)(F)F)C1)Cc1cc(F)c(F)cc1F [Januvia], the “side effects (in words)” value [1] is given as “no significant negative side effects” and the “duration of action (in words)” value [1] is given as “act transiently”.

With Cbz-Gly-Pro-pNA the kcat ([2]; 20 mM Tris-HCl (pH 8), 100 mM NaCl, 34 °C) was 505 s⁻¹ and the kcat/Km ([2]; from initial rates, kcat/Km = Vo/SoEo, substrate 16–62 μM, pH 8, 34 °C) was 623000 M⁻¹ s⁻¹.

For IP10: DPP4 substrate, the “cleavage efficiency by DPP4 relative to GLP1 (in words)” value [3] is given as “even higher efficiency than GLP1”.

For angiotensin I-II, the “cleavage by PEP (in words)” value [4] is given as “Cleavage”.

In the case of “benzyloxy-carbonyl-prolyl-prolinal [zPP]”, the “contact with catalytic Ser538 (in words)” value ([5]; D622N-zPP structure) is reported as “makes van der Waals contact with the aldehyde group of the inhibitor” and the “conformational change induced by inhibitor (in words)” value ([5]; preformed native crystals soaked with 10 mM zPP overnight at 4 °C) is reported as “inducing a conformational change from opened (red) to closed (blue) states; also recorded: induces large scale interdomain closure”.

For “bradykinin: cleaved by PEP (RPPGFSPFR; Bradykinin; UniProt P01042 381-389, looked up)”, the “cleavage by PEP (in words)” value [4] is given as “Cleavage”.

For “gastrin-releasing peptide 3–27: DPP4 substrate (LPAGGGTVLTKMYPRGNHWAVGHLM; ends and bridges not checked; UniProt P07492 26-50, looked up, fragment)”, the “cleavage efficiency by DPP4 relative to GLP1 (in words)” value [3] is given as “even higher efficiency than GLP1”.

In the case of “neuropeptide Y: involved in neurogenic inflammation and blood pressure regulation”, the “cleavage efficiency by DPP4 relative to GLP1 (in words)” value [3] is listed as “even higher efficiency than GLP1”.

For stromal cell-derived factor 1α, the “cleavage efficiency by DPP4 relative to GLP1 (in words)” value [3] is given as “even higher efficiency than GLP1”.

B1: monocyte-derived chemokine: DPP4 substrate (protein, UniProt O00626 25-93, looked up)
C-C motif chemokine 22: GPYGANMEDSVCCRDYVRYRLPLRVVKHFYWTSDSCPRPGVVLLTFRDKEICADPRVPWVKMILNKLSQ
In the case of B1, the “cleavage efficiency by DPP4 relative to GLP1 (in words)” value [3] is given as “even higher efficiency than GLP1”.

B2: interferon-inducible T cell α: DPP4 substrate (protein, UniProt O14625 22-94, looked up)
C-X-C motif chemokine 11: FPMFKRGRCLCIGPGVKAVKVADIEKASIMYPSNNCDKIEVIITLKENKGQRCLNPKSKQARLIIKKVERKNF
In the case of B2, the “cleavage efficiency by DPP4 relative to GLP1 (in words)” value [3] is listed as “even higher efficiency than GLP1”.

B3: Mig: DPP4 substrate (protein, UniProt Q07325 23-125, looked up)
C-X-C motif chemokine 9: TPVVRKGRCSCISTNQGTIHLQSLKDLKQFAPSPSCEKIEIIATLKNGVQTCLNPDSADVKELIKKWEKQVSQKKKQKNGKKHQKKKVLKVRKSQRSRQKKTT
For B3, the “cleavage efficiency by DPP4 relative to GLP1 (in words)” value [3] is listed as “even higher efficiency than GLP1”.

— paper PMC2898448 (The Journal of Biological Chemistry, 2010)
